According to ChEMBL document CHEMBL5055645 (J Med Chem, 2021):
The source made the active and inactive calls. No cut-off for these calls is given here.

How the values were obtained:
[1] = Stability in human serum assessed as compound degradation measured at 2 mg/ml after 24 hrs at 37C by RP-HPLC analysis; type: ADME, cell-free
Procedure, shortened: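 Peptide at 2 mg/mL final in 25% (v/v) pooled human male AB serum, incubated at 37 °C for 24 h. Samples quenched with equal volume acetonitrile on ice for 20 min and centrifuged at 4 °C. Supernatant diluted to 0.1 mg/mL and run on RP-HPLC. Intact peptide estimated from peak area at 215 nm.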

[2] = In vivo stability in C57BL/6J mouse serum assessed as compound degradation measured at 5 mg/kg, iv after 15 mins by LC/MS/MS analysis; type: ADME, organism-based; conditions: 0.25 h
Procedure, shortened: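 Mice (C57BL/6J, 8 weeks old, 20–30 g), 4 male and 4 female per group, given one i.v. dose of 5 mg/kg. Submandibular blood drawn into EDTA tubes at 15 min, 30 min, 1, 2, 4, 8 and 24 h. Plasma protein precipitated with 9:1 acetonitrile/acetic acid on ice, centrifuged, and the supernatant analysed by LC/MS/MS.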

Mus musculus [3] = assay: Hyperglycemic effect in C57BL/6J mouse assessed as increase in blood glucose level at 50 microg/kg, iv measured measured after 30 mins by intraperitoneal insulin tolerance test; type: functional, organism-based; conditions: dose 50.0 µg/kg
Procedure, shortened: (§1)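 Female C57BL/6J mice, 8 weeks old, 20–30 g, 5 per group. After a 3 h fast they received insulin 0.75 IU/kg, then a single i.v. dose of peptide (50 or 500 μg/kg) or saline. Blood glucose read by glucometer at 15, 30 and 60 min after injection.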

Mus musculus [4] = assay: Hyperglycemic effect in C57BL/6J mouse assessed as increase in blood glucose level at 500 microg/kg, iv measured measured after 30 mins by intraperitoneal insulin tolerance test; type: functional, organism-based; conditions: dose 500.0 µg/kg; procedure, shortened: as §1
Mus musculus [5] = assay: Hyperglycemic effect in C57BL/6J mouse assessed as increase in blood glucose level at 50 microg/kg, iv measured measured up to 60 mins by intraperitoneal insulin tolerance test; type: functional, organism-based; conditions: dose 50.0 µg/kg
Procedure, shortened: (§2)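 Wild-type 8-week-old female mice weighing 20–30 g, 7 groups of 5. Mice fasted 3 h, then given insulin (0.75 IU/kg). […] Blood glucose read with a glucometer at 15, 30 and 60 min post-injection.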

Mus musculus [6] = assay: Hyperglycemic effect in C57BL/6J mouse assessed as increase in blood glucose level at 500 microg/kg, iv measured measured up to 60 mins by intraperitoneal insulin tolerance test; type: functional, organism-based; conditions: dose 500.0 µg/kg; procedure, shortened: as §2

Sequence	Drug degradation [1]	Stability [2]	Activity (Mus musculus [3])	Activity (Mus musculus [4])	Activity (Mus musculus [5])	Activity (Mus musculus [6])
GLUCAGON [listing 1 of 2 here]	> 85%	Unstable	–	–	–	–
GLUCAGON [listing 2 of 2 here]	–	–	Active	Active	Active	Active
